In ChEMBL document CHEMBL1255538, “Synthesis and molecular docking study of novel coumarin derivatives containing 4,5-dihydropyrazole moiety as potential antitumor agents” (Bioorg Med Chem Lett, 2010):
Values after ≈ are worked out from the molar mass of the structure shown.

Columns and labels:
SGC-7901 [1] = test: Cytotoxicity against human SGC7901 cells after 48 hrs by MTT assay; assay type: functional, cell-based
Outline: (§1)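 Tumour cells grown to log phase in RPMI 1640 with 10% FBS, seeded at 3 × 10⁴ cells/mL, preincubated 24 h at 37 °C, 5% CO₂. Test samples at pre-set concentrations were added to 6 wells, with 5-fluorouracil as positive reference, for 48 h. MTT was then added for 4 h, formazan was dissolved in DMSO and absorbance read at 570 nm. IC50 from three experiments in triplicate, mean ± SD.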

PC-3 = test: Cytotoxicity against human PC3 cells after 48 hrs by MTT assay; assay type: functional, cell-based; outline: as §1
A-431 = test: Cytotoxicity against human A431 cells after 48 hrs by MTT assay; assay type: functional, cell-based; outline: as §1
[2] = target: DNA polymerase I, thermostable (Thermus aquaticus, UniProt P19821); test: Inhibition of Taq polymerase
Outline: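 Taq polymerase inhibition was monitored alongside the modified TRAP assay to detect interference with the amplification step. IC50 was the concentration giving 50% Taq polymerase inhibition.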

[3] = target: Telomerase reverse transcriptase (Homo sapiens, UniProt O14746); test: Inhibition of telomerase in human SGC7901 cells by TRAP assay; assay type: cell-based, SGC-7901
Outline: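 Modified TRAP assay using SGC-7901 cell extract as the telomerase source. IC50 taken from three experiments in triplicate, mean ± SD.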

SGC-7901 [4] = test: Selectivity index, ratio of IC50 for Taq polymerase to IC50 for telomerase in human SGC7901 cells; assay type: cell-based
Outline: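 Ratio of the concentration giving 50% Taq polymerase inhibition to the concentration giving 50% telomerase inhibition. Telomerase was measured by modified TRAP with SGC-7901 cell extract.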

[5] = Homo sapiens, SGC-7901, 48 h, read-out: IC50
[6] = Homo sapiens, PC-3, 48 h, read-out: IC50
[7] = Homo sapiens, A-431, 48 h, read-out: IC50

Chain of DNA polymerase I, thermostable (P19821 whole entry): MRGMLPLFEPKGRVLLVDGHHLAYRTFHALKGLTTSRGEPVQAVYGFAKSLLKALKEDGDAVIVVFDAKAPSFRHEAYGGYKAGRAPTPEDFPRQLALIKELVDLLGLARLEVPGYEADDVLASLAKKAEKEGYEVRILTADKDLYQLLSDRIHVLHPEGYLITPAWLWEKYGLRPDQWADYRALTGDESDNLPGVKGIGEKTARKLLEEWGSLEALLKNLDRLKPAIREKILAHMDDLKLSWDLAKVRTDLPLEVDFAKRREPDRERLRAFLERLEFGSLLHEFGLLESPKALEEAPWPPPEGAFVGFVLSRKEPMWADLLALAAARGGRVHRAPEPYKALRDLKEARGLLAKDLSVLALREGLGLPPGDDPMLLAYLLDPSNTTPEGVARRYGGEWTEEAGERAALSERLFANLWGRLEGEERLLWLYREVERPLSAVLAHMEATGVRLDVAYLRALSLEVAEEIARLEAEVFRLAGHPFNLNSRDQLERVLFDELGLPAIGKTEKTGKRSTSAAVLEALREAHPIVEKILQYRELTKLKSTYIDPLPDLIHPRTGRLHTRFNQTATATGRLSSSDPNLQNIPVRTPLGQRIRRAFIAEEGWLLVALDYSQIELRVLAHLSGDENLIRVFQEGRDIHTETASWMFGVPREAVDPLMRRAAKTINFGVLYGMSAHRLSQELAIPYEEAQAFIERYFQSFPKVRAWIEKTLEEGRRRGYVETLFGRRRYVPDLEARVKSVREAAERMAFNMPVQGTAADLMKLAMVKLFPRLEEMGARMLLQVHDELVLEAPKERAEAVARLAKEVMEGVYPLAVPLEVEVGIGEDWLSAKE
Chain of Telomerase reverse transcriptase (O14746 whole entry): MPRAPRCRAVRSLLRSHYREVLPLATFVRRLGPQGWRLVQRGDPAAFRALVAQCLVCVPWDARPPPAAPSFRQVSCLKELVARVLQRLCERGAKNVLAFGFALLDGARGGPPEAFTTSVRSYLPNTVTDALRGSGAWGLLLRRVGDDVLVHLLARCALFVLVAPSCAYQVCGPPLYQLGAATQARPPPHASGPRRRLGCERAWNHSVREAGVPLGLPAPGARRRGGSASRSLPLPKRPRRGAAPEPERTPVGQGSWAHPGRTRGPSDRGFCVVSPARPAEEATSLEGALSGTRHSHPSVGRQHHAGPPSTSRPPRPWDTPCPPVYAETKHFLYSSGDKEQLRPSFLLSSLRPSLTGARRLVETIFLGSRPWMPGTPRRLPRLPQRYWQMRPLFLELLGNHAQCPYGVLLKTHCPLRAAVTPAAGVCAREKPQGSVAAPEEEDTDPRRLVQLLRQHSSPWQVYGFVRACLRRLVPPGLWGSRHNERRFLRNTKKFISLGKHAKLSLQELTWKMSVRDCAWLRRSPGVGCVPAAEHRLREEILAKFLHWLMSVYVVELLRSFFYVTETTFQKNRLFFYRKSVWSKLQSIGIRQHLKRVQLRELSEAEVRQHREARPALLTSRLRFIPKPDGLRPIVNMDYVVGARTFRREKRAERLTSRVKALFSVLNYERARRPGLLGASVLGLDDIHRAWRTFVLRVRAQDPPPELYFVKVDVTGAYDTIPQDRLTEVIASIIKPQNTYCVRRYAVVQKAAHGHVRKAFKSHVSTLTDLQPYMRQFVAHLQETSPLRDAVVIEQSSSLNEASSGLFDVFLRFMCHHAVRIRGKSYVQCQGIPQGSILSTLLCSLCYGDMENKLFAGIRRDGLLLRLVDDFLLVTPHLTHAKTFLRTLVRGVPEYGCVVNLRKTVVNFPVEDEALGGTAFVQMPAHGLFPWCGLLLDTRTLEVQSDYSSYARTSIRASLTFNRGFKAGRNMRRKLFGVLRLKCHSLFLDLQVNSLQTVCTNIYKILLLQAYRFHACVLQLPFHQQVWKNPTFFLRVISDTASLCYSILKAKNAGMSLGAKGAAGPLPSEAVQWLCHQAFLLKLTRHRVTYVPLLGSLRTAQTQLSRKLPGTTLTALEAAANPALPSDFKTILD

SMILES | IC50 (SGC-7901 [1]; [5]) [µg/mL] | IC50 (PC-3; [6]) [µg/mL] | IC50 (A-431; [7]) [µg/mL] | IC50 ([2]; read-out: IC50) [µM] | IC50 ([3]; read-out: IC50) [µM] | Selectivity Index (SGC-7901 [4]) | IC50 (SGC-7901 [1]; sgc-7901) | IC50 (A-431; a-431) | IC50 [2] | IC50 ([3]; sgc-7901) | IC50 (PC-3; pc-3)
CC(=O)N1N=C(c2cc3ccccc3oc2=O)CC1c1ccccc1 (centres undefined) | 2.69 (≈ 8.09 µM) | 40.2 (≈ 121 µM) | 51.7 (≈ 156 µM) | 6 | 2 | 3 | – | – | – | – | –
CC(=O)N1N=C(c2cc3c(Br)cccc3oc2=O)CC1c1ccc(O)cc1 (centres undefined) | 22.3 (≈ 52.3 µM) | 38.8 (≈ 90.7 µM) | 68.3 (≈ 160 µM) | 10 | 4 | 2.5 | – | – | – | – | –
CC1=NN(C=O)C(c2ccccc2O)C1 (centres undefined) | – | 65.1 (≈ 319 µM) | – | – | – | – | Not Active | Not Active | Not Active | Not Active | –
CC[n+]1c(-c2ccccc2)c2cc(N)ccc2c2ccc(N)cc21 [HOMIDIUM BROMIDE] | – | – | – | – | 2.5 | – | – | – | – | – | –
COc1ccc(C2CC(c3cc4ccccc4oc3=O)=NN2C(C)=O)cc1 (centres undefined) | 48.7 (≈ 134 µM) | – | 68.7 (≈ 190 µM) | – | 36.7 | – | – | – | Not Active | – | Not Active
CC(=O)N1N=C(c2cc3ccccc3oc2=O)CC1c1ccc(O)cc1 (centres undefined) | 35.9 (≈ 103 µM) | 58.7 (≈ 169 µM) | 73 (≈ 209 µM) | 58.5 | 29.1 | 2 | – | – | – | – | –
CC(=O)N1N=C(c2cc3ccccc3oc2=O)CC1c1ccccc1Cl (centres undefined) | 29.9 (≈ 81.6 µM) | 55.1 (≈ 150 µM) | 50.6 (≈ 138 µM) | 16.8 | 6.5 | 2.6 | – | – | – | – | –
CC(=O)N1N=C(c2cc3c(Br)cccc3oc2=O)CC1c1ccccc1 (centres undefined) | 28.9 (≈ 70.3 µM) | 58.1 (≈ 141 µM) | 48.1 (≈ 117 µM) | 4 | 1.8 | 2.2 | – | – | – | – | –
COc1ccc(/C=C/C(=O)c2cc3ccccc3oc2=O)cc1 | – | – | – | – | – | – | Not Active | Not Active | Not Active | Not Active | Not Active
CC(=O)N1N=C(c2cc3ccccc3oc2=O)CC1c1ccc(Cl)cc1Cl (centres undefined) | 39.9 (≈ 99.5 µM) | 46.7 (≈ 116 µM) | 68.7 (≈ 171 µM) | 20.7 | 9.6 | 2.1 | – | – | – | – | –
O=c1[nH]cc(F)c(=O)[nH]1 [FLUOROURACIL] | – | 2.48 (≈ 19.1 µM) | 2.17 (≈ 16.7 µM) | – | – | – | – | – | – | – | –
